Assay results published in ChEMBL document CHEMBL3822431, “Hydroxychalcone inhibitors of Streptococcus mutans glucosyl transferases and biofilms as potential anticaries agents” (Bioorg Med Chem Lett, 2016).
The source made the active and inactive calls. The calls are words filed in the database; no cut-off is given here.

Assays:
[1] = target: T1, Glucosyltransferase-SI (Streptococcus mutans serotype c (strain ATCC 700610 / UA159)) (UniProt P13470); experiment: Inhibition of Wild-type Streptococcus mutans UA159 glucosyltransferase C at 50 uM by zymography
T1 sequence (whole entry): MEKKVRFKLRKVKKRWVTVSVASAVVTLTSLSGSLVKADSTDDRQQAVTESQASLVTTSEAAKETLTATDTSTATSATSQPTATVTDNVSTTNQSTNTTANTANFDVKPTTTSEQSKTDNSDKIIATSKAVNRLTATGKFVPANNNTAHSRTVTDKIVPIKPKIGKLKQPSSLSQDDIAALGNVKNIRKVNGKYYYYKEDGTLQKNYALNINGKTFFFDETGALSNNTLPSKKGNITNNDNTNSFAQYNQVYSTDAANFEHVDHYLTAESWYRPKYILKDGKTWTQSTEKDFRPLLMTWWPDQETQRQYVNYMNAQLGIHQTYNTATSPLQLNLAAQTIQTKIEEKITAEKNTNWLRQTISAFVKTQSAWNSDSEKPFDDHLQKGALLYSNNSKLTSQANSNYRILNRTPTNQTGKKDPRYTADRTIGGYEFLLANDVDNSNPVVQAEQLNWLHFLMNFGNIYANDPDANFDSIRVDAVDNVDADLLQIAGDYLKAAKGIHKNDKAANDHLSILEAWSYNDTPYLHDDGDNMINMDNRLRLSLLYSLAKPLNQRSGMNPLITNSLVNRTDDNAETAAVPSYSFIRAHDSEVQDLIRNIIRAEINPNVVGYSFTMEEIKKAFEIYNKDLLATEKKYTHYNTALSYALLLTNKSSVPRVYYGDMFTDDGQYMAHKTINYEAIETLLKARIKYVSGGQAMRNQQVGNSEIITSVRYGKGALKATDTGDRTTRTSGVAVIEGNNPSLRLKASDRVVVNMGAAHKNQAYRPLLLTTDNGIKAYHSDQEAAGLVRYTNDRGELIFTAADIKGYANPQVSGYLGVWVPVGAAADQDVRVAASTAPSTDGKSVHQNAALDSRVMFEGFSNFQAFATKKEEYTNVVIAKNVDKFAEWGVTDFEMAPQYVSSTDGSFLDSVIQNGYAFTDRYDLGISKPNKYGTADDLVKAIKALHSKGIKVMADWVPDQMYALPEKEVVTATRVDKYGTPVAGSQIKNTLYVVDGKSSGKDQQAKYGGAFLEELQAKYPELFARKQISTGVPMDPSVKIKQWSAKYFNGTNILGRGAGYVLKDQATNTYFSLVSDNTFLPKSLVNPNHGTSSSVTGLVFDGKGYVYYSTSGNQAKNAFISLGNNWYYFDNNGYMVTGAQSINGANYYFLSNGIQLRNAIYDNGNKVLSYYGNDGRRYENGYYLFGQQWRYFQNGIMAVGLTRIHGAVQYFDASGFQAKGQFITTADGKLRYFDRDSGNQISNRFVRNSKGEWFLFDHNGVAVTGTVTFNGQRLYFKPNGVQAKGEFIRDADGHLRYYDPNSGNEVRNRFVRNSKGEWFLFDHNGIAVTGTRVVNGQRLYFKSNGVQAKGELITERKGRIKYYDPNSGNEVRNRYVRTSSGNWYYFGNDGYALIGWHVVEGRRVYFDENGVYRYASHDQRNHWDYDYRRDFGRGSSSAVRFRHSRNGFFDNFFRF
How it was run: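 Compound (50 µM) added to overnight S. mutans UA159 wild-type cultures; Gtfs concentrated from supernatants, run on duplicate SDS-PAGE; second gel used for zymogram, glucan band intensity taken as Gtf activity.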

Streptococcus mutans [2] = experiment: Inhibition of Gfp tagged Streptococcus mutans UA159 colony formation in guts of sucrose-dependent Drosophila colonization model at 50 uM measured 7 days post infection by fluorescent microscopy; format: functional, organism-based
How it was run: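 Drosophila fed Gfp-tagged S. mutans with compound at 50 µM; DMSO as negative control, ΔgtfB mutant as biofilm-defective comparator; gut fluorescence examined by fluorescent microscopy 7 days after infection.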

Streptococcus mutans [3] = experiment: Selectivity index, ratio of growth inhibition IC50 for Streptococcus mutans UA159 to biofilm inhibition IC50 for Streptococcus mutans UA159

Row | SMILES | inhibition [1] | inhibition (Streptococcus mutans [2]) | Ratio IC50 (Streptococcus mutans [3])
1 | O=C(/C=C\c1ccc(O)cc1O)c1cccc(O)c1 | Active | Active | 10.6
2 | O=C(/C=C/c1cc(O)c(O)cc1O)c1ccccc1O (stereo in doubt; 18c) | Active |  | 
3 | O=C(/C=C/c1ccc(O)cc1O)c1ccc(O)cc1 | Active |  | 6.6
4 | O=C(/C=C\c1ccc(O)cc1O)c1ccc(O)cc1 | Active |  | 10.1
5 | O=C(/C=C/c1ccc(O)cc1O)c1cccc(O)c1 (stereo in doubt; 9a) | Active | Active | 
